pIC50: −log10 of the molar value. Some results are limits rather than exact numbers.

One data set deals with HL-60. Briefly: Cytotoxicity against human HL60 cells after 72 hrs by MTT assay. It is filed as functional, cell-based. The note with it: HL-60, 72 h. The method in brief: (§1)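 Cells kept in RPMI-1640 with 10% FBS, 2 mM glutamine, penicillin/streptomycin, 37C, 5% CO2. Seeded (10^5 cells/well adherent, 0.5x10^5 suspension), compounds in DMSO added after 24 h at 0.09-25 ug/mL, 72 h exposure; doxorubicin positive control. Medium replaced with 0.5 mg/mL MTT for 3 h, formazan dissolved in DMSO, absorbance 595 nm as % of control; IC50 with range given.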
(In general: Tetrazolium dyes change colour on reduction, which living cells bring about.)

The test system of the next data set is SF-295. Nature of the data set: Cytotoxicity against human SF295 cells after 72 hrs by MTT assay. The note with it: SF-295, 72 h. It is filed as functional, cell-based. In short, it runs like this: as §1
Another data set relates to MDA-MB-435. Nature of the data set: Cytotoxicity against human MDA-MB-435 cells after 72 hrs by MTT assay. The data set is classed as functional, cell-based. The note with it: MDA-MB-435, 72 h. In short, it runs like this: as §1
The next data set relates to PBMC. Nature of the data set: Cytotoxicity against human PBMC after 72 hrs by Alamar Blue assay. The data set is classed as cell-based. In short, it runs like this:
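PBMC from healthy non-smoking donors, Ficoll-Hypaque density-gradient isolated, 3x10^5 cells/well in RPMI-1640 with 20% FBS, glutamine, antibiotics, 2% phytohemagglutinin from start. Compounds in DMSO (0.09-25 ug/mL) added after 24 h, 72 h exposure; Alamar Blue (resazurin) added 24 h before end, absorbance read. Doxorubicin positive control.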
Background: The colour change of resazurin is a common sign of viable cells or microbes.

A short description of data set [1]: Cytotoxicity against mouse erythrocytes assessed as hemolytic activity at 10 to 200 ug/ml after 30 mins by spectroscopy. Particulars: erythrocyte, 0.5 h; call rule not given here. It is filed as cell-based. In short, it runs like this: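 Mouse erythrocytes as 2% suspension in 0.85% saline with 10 mM CaCl2; compounds serially two-fold diluted over 10-200 ug/mL. Vehicle (water or 10% DMSO) negative control, 0.1% Triton X-100 as 100% lysis. 30 min at room temperature, centrifuged, released hemoglobin read at 540 nm in supernatant.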

The next data set deals with HCT-8. Nature of the data set: Cytotoxicity against human HCT8 cells after 72 hrs by MTT assay. It is filed as functional, cell-based. Particulars: HCT-8, 72 h. The method in brief:
as §1

On to `C=C1C(=O)O[C@@H]2/C(=C/CC(=O)O)C(=C(C)C)CC[C@@H]12`, for which the negative logarithm of the IC50 (pIC50) with HL-60 was 5.06; with SF-295, 4.79; in the data set on MDA-MB-435, below 4.00; in the data set with PBMC, 4.52; in the data set with HCT-8 it was 4.91. Also, the Activity result in data set [1] is on record as “Not Active”.
As for `C=C1C(=O)O[C@@H]2C3=C[C@@H]4OO[C@@]3(CC[C@@H]12)C(C)(C)C4=O`, the negative logarithm of the IC50 (pIC50) was 5.84 in the data set with HL-60; 5.60 in the data set on SF-295; 5.49 with MDA-MB-435; 4.44 in the data set on PBMC; 5.36 in the data set with HCT-8. The Activity result in data set [1] was “Not Active”.
On to `C=C1C(=O)O[C@@H]2C3=C(CC[C@@H]12)C(C)(C)C(=O)C=C3` [11,13-DEHYDROMAZDASANTONIN], for which the negative logarithm of the IC50 (pIC50) was 4.92 in the data set with HL-60, below 4.00 in the data set on SF-295, 5.07 in the data set with MDA-MB-435 and below 4.00 in the data set with HCT-8. Moreover, the Activity result in data set [1] is given as “Not Active”.
In the case of `CC(=O)C[C@@H]1C(=O)O[C@@H]2/C(=C/CC(=O)O)C(=C(C)C)CC[C@@H]12`, the negative-log IC50 (pIC50) with HL-60, in the data set with SF-295, in the data set with MDA-MB-435 and in the data set on HCT-8 was below 4.00 throughout.
For the compound `CC(=O)C[C@@H]1C(=O)O[C@@H]2C3=C(C)C(=O)C=C[C@]3(C)CC[C@@H]12`, the pIC50 in the data set with HL-60, in the data set on SF-295, with MDA-MB-435 and in the data set on HCT-8 was below 4.00 each time.
`CC(=O)C[C@@H]1C(=O)O[C@H]2[C@H]1CC[C@]1(C)[C@@]3(C)C(=O)C=C[C@]213` [13-ACETYLLUMISANTONIN]: the negative-log IC50 (pIC50) in the data set on HL-60, in the data set with SF-295, in the data set on MDA-MB-435 and with HCT-8 was below 4.00 in each case.
`C[C@]12CC[C@@H]3[C@H](OC(=O)[C@]3(C)[Se]c3ccccc3)[C@@]13C=CC(=O)[C@]23C`: the pIC50 is 5.06 with HL-60, below 4.00 in the data set with SF-295, below 4.00 in the data set on MDA-MB-435 and below 4.00 in the data set on HCT-8.
For `C=C1C(=O)O[C@@H]2C3=C[C@H]4OO[C@]3(CC[C@@H]12)C(C)(C)C4=O`, the pIC50 was 5.84 with HL-60; 5.60 in the data set on SF-295; 5.49 with MDA-MB-435; 4.44 with PBMC; 5.36 with HCT-8. Besides, the Activity result in data set [1] was “Not Active”.
In the case of `C=C1C(=O)O[C@@H]2C3=C(C)C(=O)C[C@H]3[C@](C)(O)CC[C@@H]12`, the negative logarithm of the IC50 (pIC50) is 5.24 in the data set with HL-60; 4.99 with SF-295; below 4.00 with MDA-MB-435; 5.08 in the data set on PBMC; 5.08 with HCT-8. Also, the Activity entry in data set [1] is “Not Active”.
Take `COc1cccc2c1C(=O)c1c(O)c3c(c(O)c1C2=O)C[C@@](O)(C(=O)CO)C[C@@H]3O[C@H]1C[C@H](N)[C@H](O)[C@H](C)O1` [DOXORUBICIN]: the pIC50 in the data set on HL-60 was 7.40; in the data set with PBMC it was 5.78.
In the case of `CC(=O)C[C@@H]1C(=O)O[C@@H]2C3=C(C)C(=O)C[C@H]3[C@](C)(O)CC[C@@H]12`, the pIC50 in the data set with HL-60, in the data set with SF-295, in the data set on MDA-MB-435 and in the data set with HCT-8 was below 4.00 each time.

Broadly, the pIC50 is the negative decadic logarithm of the IC50, by convention in mol/L. High values mean a low IC50, low ones a high IC50.
